Where only a bound is given, the exact number is not on record here.

The test system of experiment [1] is chloroquine-resistant P. falciparum Dd2 parasites. Nature of the experiment: SYBR Green I dose–response assay against Dd2 parasites. Type of experiment: cell-based. Particulars: Plasmodium falciparum, DD2, read-out: EC50 Dd2, chloroquine-resistant P. falciparum Dd2, three or more independent experiments. Put shortly:
(§1)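 Dose–response EC50 values, each from three or more independent experiments. Dd2 and 3D7 runs use chloroquine as comparator. The selectivity index is calculated as HepG2 EC50 divided by Dd2 EC50.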

Experiment [2] deals with wild-type P. falciparum 3D7 cells. Kind of experiment: dose–response assay against 3D7 cells. Type of experiment: cell-based. The note with it: Plasmodium falciparum, 3D7, read-out: EC50 3D7. The procedure, abridged: as §1
Experiment [3] has as its system HepG2 (liver hepatocellular carcinoma) cells. Kind of experiment: HepG2. Particulars: for selectivity index (SI): HepG2 EC50/EC50 Dd2 cells; for EC50: Homo sapiens, HepG2, read-out: EC50 HepG2. It counts as cell-based, human. The procedure, abridged:
as §1

Regarding `CCN(CC)CCCC(C)Nc1ccnc2cc(Cl)ccc12` (stereo not shown) [Chloroquine, reference compound], the concentration for a half-maximal effect (EC50) in experiment [1] was found to be 190 nM; in experiment [2], 17 nM.
The matching figures for `CC[C@]12CCCN3CCc4c(n(c5ccccc45)[C@@](O)(C(=O)OC)C1)[C@@H]32` [Compound 1, Vincamine, reference compound]: above 50000 nM and above 50000 nM.
Turning to `CC[C@@]12C=C(C(=O)OC)n3c(c(c4ccccc43)CCNCCC1)[C@@H]2c1ccc(O)cc1` [Compound 18, Methyl (11S,19S)-11-ethyl-19-(4-hydroxyphenyl)-8,15-diazatetracyclo[9.6.2.0^2,7.0^8,18]nonadeca-1(18),2(7),3,5,9-pentaene-9-carboxylate], the half-maximal effective concentration (EC50) in experiment [1] is 10800 ± 2930 nM.
With `CC[C@@]12C=C(C(=O)OC)n3c(c(c4ccccc43)CCN(/C=C/C(=O)OC)CCC1)[C@@H]2c1ccc(OC(C)=O)cc1` [Compound 19, Methyl (11S,19S)-19-[4-(acetyloxy)phenyl]-11-ethyl-15-[(1E)-3-methoxy-3-oxoprop-1-en-1-yl]-8,15-diazatetracyclo[9.6.2.0^2,7.0^8,18]nonadeca-1(18),2(7),3,5,9-pentaene-9-carboxylate], the EC50 in experiment [1] is 6110 ± 1560 nM.
With `CC[C@@]12C=C(C(=O)OC)n3c(c(c4ccccc43)CCN(C(C)=O)CCC1)[C@@H]2c1ccc(O)cc1` [Compound 20, methyl (11S,19S)-15-acetyl-11-ethyl-19-(4-hydroxyphenyl)-8,15-diazatetracyclo[9.6.2.0^2,7.0^8,18]nonadeca-1(18),2(7),3,5,9-pentaene-9-carboxylate], the half-maximal effective concentration (EC50) in experiment [1] was above 20000 nM; in experiment [2], 12000 ± 3400 nM.
As for `CC[C@@]12C=C(C(=O)OC)n3c(c(c4ccccc43)CCN(C(=O)c3ccc(OC)nc3)CCC1)[C@@H]2c1ccc(O)cc1` [Compound 21, methyl (11S,19S)-11-ethyl-19-(4-hydroxyphenyl)-15-(6-methoxypyridine-3-carbonyl)-8,15-diazatetracyclo[9.6.2.0^2,7.0^8,18]nonadeca-1(18),2(7),3,5,9-pentaene-9-carboxylate], the concentration giving a half-maximal response (EC50) is 630 ± 120 nM in experiment [1] and 1330 ± 180 nM in experiment [2].
On to `CC[C@@]12C=C(C(=O)OC)n3c(c(c4ccccc43)CCN(C(=O)COCCOCCOC)CCC1)[C@@H]2c1ccc(O)cc1` [Compound 22, methyl (11S,19S)-11-ethyl-19-(4-hydroxyphenyl)-15-{2-[2-(2-methoxyethoxy)ethoxy]acetyl}-8,15-diazatetracyclo[9.6.2.0^2,7.0^8,18]nonadeca-1(18),2(7),3,5,9-pentaene-9-carboxylate], for which the EC50 in experiment [1] stood at 4100 ± 550 nM.
Consider `CC[C@@]12C=C(C(=O)OC)n3c(c(c4ccccc43)CCN(C(=O)C3CCCCC3)CCC1)[C@@H]2c1ccc(O)cc1` [Compound 23, methyl (11S,19S)-15-cyclohexanecarbonyl-11-ethyl-19-(4-hydroxyphenyl)-8,15-diazatetracyclo[9.6.2.0^2,7.0^8,18]nonadeca-1(18),2(7),3,5,9-pentaene-9-carboxylate], for which the EC50 in experiment [1] came out at 2530 ± 340 nM.
For the compound `CC[C@@]12C=C(C(=O)OC)n3c(c(c4ccccc43)CCN(C(=O)c3ccc(C(F)(F)F)cc3)CCC1)[C@@H]2c1ccc(O)cc1` [Compound 24, methyl (11S,19S)-11-ethyl-19-(4-hydroxyphenyl)-15-[4-(trifluoromethyl)benzoyl]-8,15-diazatetracyclo[9.6.2.0^2,7.0^8,18]nonadeca-1(18),2(7),3,5,9-pentaene-9-carboxylate], the EC50 in experiment [1] was 1540 ± 4 nM.
Regarding `CC[C@@]12C=C(C(=O)OC)n3c(c(c4ccccc43)CCN(C(=O)c3cccnc3)CCC1)[C@@H]2c1ccc(O)cc1` [Compound 25, methyl (11S,19S)-11-ethyl-19-(4-hydroxyphenyl)-15-(pyridine-3-carbonyl)-8,15-diazatetracyclo[9.6.2.0^2,7.0^8,18]nonadeca-1(18),2(7),3,5,9-pentaene-9-carboxylate], the “selectivity index (SI)” value in experiment [3] is listed as above 45. Besides, the results for the EC50 in experiment [3], in experiment [1] and in experiment [2] were above 25000 nM, 550 ± 70 nM and 2250 ± 400 nM, respectively.
In the same order, the values of `CC[C@@]12C=C(C(=O)OC)n3c(c(c4ccccc43)CCN(C(=O)c3ccco3)CCC1)[C@@H]2c1ccc(O)cc1` [Compound 26, methyl (11S,19S)-11-ethyl-15-(furan-2-carbonyl)-19-(4-hydroxyphenyl)-8,15-diazatetracyclo[9.6.2.0^2,7.0^8,18]nonadeca-1(18),2(7),3,5,9-pentaene-9-carboxylate] are above 10, above 25000 nM, 2480 ± 330 nM and 1800 ± 360 nM.
Consider `CC[C@@]12C=C(C(=O)OC)n3c(c(c4ccccc43)CCN(C(=O)c3cncnc3)CCC1)[C@@H]2c1ccc(O)cc1` [Compound 27, methyl (11S,19S)-11-ethyl-19-(4-hydroxyphenyl)-15-(pyrimidine-5-carbonyl)-8,15-diazatetracyclo[9.6.2.0^2,7.0^8,18]nonadeca-1(18),2(7),3,5,9-pentaene-9-carboxylate], for which, in experiment [3], the “selectivity index (SI)” value is on record as above 34. The EC50 in experiment [3] is above 25000 nM; in experiment [1], 730 ± 110 nM; in experiment [2], 1990 ± 300 nM.
In the same order, the values of `CC[C@@]12C=C(C(=O)OC)n3c(c(c4ccccc43)CCN(C(=O)c3ccno3)CCC1)[C@@H]2c1ccc(O)cc1` [Compound 28, methyl (11S,19S)-11-ethyl-19-(4-hydroxyphenyl)-15-(1,2-oxazole-5-carbonyl)-8,15-diazatetracyclo[9.6.2.0^2,7.0^8,18]nonadeca-1(18),2(7),3,5,9-pentaene-9-carboxylate] are above 11, above 25000 nM, 2140 ± 360 nM and 970 ± 30 nM.
Turning to `CC[C@@]12C=C(C(=O)OC)n3c(c(c4ccccc43)CCN(C(=O)c3ccc[nH]3)CCC1)[C@@H]2c1ccc(O)cc1` [Compound 29, methyl (11S,19S)-11-ethyl-19-(4-hydroxyphenyl)-15-(1H-pyrrole-2-carbonyl)-8,15-diazatetracyclo[9.6.2.0^2,7.0^8,18]nonadeca-1(18),2(7),3,5,9-pentaene-9-carboxylate], the EC50 in experiment [1] was found to be 2980 ± 400 nM; in experiment [2] it was 3180 ± 70 nM.
Turning to `CC[C@@]12C=C(C(=O)OC)n3c(c(c4ccccc43)CCN(C(=O)c3ccncc3)CCC1)[C@@H]2c1ccc(O)cc1` [Compound 31, methyl (11S,19S)-11-ethyl-19-(4-hydroxyphenyl)-15-(pyridine-4-carbonyl)-8,15-diazatetracyclo[9.6.2.0^2,7.0^8,18]nonadeca-1(18),2(7),3,5,9-pentaene-9-carboxylate], the EC50 in experiment [1] came out at 5900 ± 260 nM.
As for `CC[C@@]12C=C(C(=O)OC)n3c(c(c4ccccc43)CCN(C(=O)c3ccccc3)CCC1)[C@@H]2c1ccc(O)cc1` [Compound 34, methyl (11S,19S)-15-benzoyl-11-ethyl-19-(4-hydroxyphenyl)-8,15-diazatetracyclo[9.6.2.0^2,7.0^8,18]nonadeca-1(18),2(7),3,5,9-pentaene-9-carboxylate], the results for the EC50 in experiment [1] and in experiment [2] were 2950 ± 1140 nM and 6600 ± 1060 nM, respectively.

Values taken from article PMC8359148 (ACS Omega, 2021).
